Laboratory results taken from ChEMBL document CHEMBL5154715, “Phenolic Lipids Derived from Cashew Nut Shell Liquid to Treat Metabolic Diseases” (J Med Chem, 2022).
Calls of active or inactive are those of the source. The rule behind the calls is not given here.

Experiments:
[1] = molecular target: T1, Peroxisome proliferator-activated receptor gamma (Homo sapiens) (UniProt P37231); experiment: Agonist activity at human PPARgamma expressed in HEK293 cells assessed as maximal activity by luciferase/beta-galactosidase reporter gene assay relative to rosiglitazone; type: cell-based
T1 sequence (whole entry): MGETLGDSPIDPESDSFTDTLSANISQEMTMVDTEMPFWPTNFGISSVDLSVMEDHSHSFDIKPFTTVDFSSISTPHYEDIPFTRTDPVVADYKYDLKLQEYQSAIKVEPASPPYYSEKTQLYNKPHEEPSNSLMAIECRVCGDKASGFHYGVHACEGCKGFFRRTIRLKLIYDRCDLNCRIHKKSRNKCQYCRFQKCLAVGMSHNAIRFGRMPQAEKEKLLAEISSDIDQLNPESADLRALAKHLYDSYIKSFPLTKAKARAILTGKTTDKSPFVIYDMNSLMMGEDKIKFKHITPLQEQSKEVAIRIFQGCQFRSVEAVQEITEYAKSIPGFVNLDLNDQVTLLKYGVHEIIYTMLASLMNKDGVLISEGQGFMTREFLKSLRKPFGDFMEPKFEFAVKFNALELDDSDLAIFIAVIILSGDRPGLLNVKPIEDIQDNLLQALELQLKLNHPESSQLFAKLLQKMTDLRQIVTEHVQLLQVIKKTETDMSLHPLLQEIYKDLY
Method in brief: (§1)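 HEK293 cells in charcoal-stripped FBS, calcium phosphate co-transfected with GAL4-hPPAR LBD fusion, UAS-luciferase and β-galactosidase. Ligand added 6–8 h post transfection, full dose–response, harvested 14–16 h later. Luciferase normalized to β-galactosidase.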

[2] = molecular target: T2, Peroxisome proliferator-activated receptor alpha (Mus musculus) (UniProt P23204); experiment: Agonist activity at human PPARalpha in mouse hepatocytes assessed as induction of Pdk4 mRNA expression at 50 uM incubated for 16 hrs by quantitative real-time PCR analysis; type: cell-based; conditions: Hepatocyte, filed as agonist
T2 sequence (whole entry): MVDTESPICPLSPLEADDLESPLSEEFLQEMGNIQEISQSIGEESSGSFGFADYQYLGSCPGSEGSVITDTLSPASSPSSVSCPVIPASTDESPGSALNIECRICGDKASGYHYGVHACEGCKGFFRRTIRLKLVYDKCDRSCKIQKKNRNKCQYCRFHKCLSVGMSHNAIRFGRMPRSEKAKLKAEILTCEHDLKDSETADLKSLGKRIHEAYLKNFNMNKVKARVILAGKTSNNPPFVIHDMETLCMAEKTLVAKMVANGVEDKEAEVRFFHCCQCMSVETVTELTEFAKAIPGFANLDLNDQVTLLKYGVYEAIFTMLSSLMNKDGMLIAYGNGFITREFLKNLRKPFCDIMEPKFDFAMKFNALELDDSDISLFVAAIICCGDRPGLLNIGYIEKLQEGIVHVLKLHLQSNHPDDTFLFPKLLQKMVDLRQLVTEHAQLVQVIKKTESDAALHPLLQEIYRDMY
Method in brief: (§2)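 Collagenase-perfused mouse primary hepatocytes from WT mice, plated 2 h in attachment medium, overnight in M199 with 5% charcoal-stripped FBS and 1 nM insulin. Treated next day in serum-free M199 with 50 μM compound for 16 h. RNA qPCR (SYBR Green), comparative Ct method.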

[3] = molecular target: T3, Peroxisome proliferator-activated receptor alpha (Homo sapiens) (UniProt Q07869); experiment: Agonist activity at human PPARalpha transfected in HEK293 cells assessed as relative luciferase unit at 50 uM measured after 16 hrs by luciferase reporter gene assay; type: cell-based; conditions: filed as agonist
T3 sequence (whole entry): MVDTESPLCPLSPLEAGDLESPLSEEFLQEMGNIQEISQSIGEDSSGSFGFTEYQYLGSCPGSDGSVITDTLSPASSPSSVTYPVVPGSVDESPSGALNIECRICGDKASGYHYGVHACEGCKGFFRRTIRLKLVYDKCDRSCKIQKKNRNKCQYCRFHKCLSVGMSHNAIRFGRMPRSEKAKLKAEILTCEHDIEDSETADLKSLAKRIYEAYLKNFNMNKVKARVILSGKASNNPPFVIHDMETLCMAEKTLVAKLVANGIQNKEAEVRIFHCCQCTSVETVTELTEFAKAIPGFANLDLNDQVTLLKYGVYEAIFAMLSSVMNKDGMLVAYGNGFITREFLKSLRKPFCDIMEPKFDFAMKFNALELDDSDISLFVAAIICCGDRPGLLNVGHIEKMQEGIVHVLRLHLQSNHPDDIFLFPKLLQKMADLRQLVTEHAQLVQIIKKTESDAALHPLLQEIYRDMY
Method in brief: (§3)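 GAL4-hPPAR (α or γ) plus UAS-luciferase and β-galactosidase transiently co-transfected into HEK293 cells, then treated with 50 μM compound for 16 h. RLU = luciferase/β-galactosidase × time, vehicle (DMSO) set to 1. Mean ± SD, N = 3; one-way ANOVA with Holm–Šidák vs vehicle.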

[4] = molecular target: T4, Peroxisome proliferator-activated receptor alpha (Homo sapiens, UniProt Q07869); experiment: Agonist activity at human PPARalpha expressed in HEK293 cells by luciferase/beta-galactosidase reporter gene assay; type: cell-based; method in brief: as §1
T4 sequence (Q07869 whole entry): T3 sequence (whole entry)

[5] = molecular target: T1, Peroxisome proliferator-activated receptor gamma (Homo sapiens); experiment: Agonist activity at human PPARgamma transfected in HEK293 cells assessed as relative luciferase unit at 50 uM measured after 16 hrs by luciferase reporter gene assay; type: cell-based; conditions: filed as agonist; method in brief: as §3
[6] = molecular target: T3, Peroxisome proliferator-activated receptor alpha (Homo sapiens); experiment: Agonist activity at human PPARalpha expressed in HEK293 cells assessed as maximal activity by luciferase/beta-galactosidase reporter gene assay relative to GW7647; type: cell-based; method in brief: as §1
[7] = molecular target: T5, Peroxisome proliferator-activated receptor delta (Homo sapiens) (UniProt Q03181)
T5 sequence (whole entry): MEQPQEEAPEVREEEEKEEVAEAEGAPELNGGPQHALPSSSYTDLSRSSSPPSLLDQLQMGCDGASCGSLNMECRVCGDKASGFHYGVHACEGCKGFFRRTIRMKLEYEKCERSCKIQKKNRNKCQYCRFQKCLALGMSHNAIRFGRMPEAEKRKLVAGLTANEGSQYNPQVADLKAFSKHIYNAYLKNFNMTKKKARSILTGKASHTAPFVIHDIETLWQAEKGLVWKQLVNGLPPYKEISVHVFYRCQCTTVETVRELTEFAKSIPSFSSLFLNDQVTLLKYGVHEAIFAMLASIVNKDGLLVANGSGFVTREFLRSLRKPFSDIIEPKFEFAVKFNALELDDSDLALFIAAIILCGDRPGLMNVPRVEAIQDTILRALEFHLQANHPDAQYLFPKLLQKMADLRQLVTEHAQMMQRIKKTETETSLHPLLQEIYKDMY

[8] = molecular target: T6, Peroxisome proliferator-activated receptor gamma (Homo sapiens, UniProt P37231); experiment: Agonist activity at human PPARgamma expressed in HEK293 cells by luciferase/beta-galactosidase reporter gene assay; type: cell-based; method in brief: as §1
T6 sequence (P37231 whole entry): T1 sequence (whole entry)

[9] = molecular target: T2, Peroxisome proliferator-activated receptor alpha (Mus musculus); experiment: Agonist activity at human PPARalpha in mouse hepatocytes assessed as induction of Fgf21 mRNA expression at 50 uM incubated for 16 hrs by quantitative real-time PCR analysis; type: cell-based; conditions: Hepatocyte, filed as agonist; method in brief: as §2
[10] = molecular target: T2, Peroxisome proliferator-activated receptor alpha (Mus musculus); experiment: Agonist activity at human PPARalpha in mouse hepatocytes assessed as induction of fabp1 mRNA expression at 50 uM incubated for 16 hrs by quantitative real-time PCR analysis; type: cell-based; conditions: Hepatocyte, filed as agonist; method in brief: as §2
[11] = molecular target: T2, Peroxisome proliferator-activated receptor alpha (Mus musculus); experiment: Agonist activity at human PPARalpha in mouse hepatocytes assessed as induction of cd36 mRNA expression at 50 uM incubated for 16 hrs by quantitative real-time PCR analysis; type: cell-based; conditions: Hepatocyte, filed as agonist; method in brief: as §2
[12] = molecular target: T1, Peroxisome proliferator-activated receptor gamma (Homo sapiens); experiment: Stabilization of human PPARgamma LBD assessed as change in melting temperature at 50 uM by thermal shift assay
[13] = molecular target: T7, Peroxisome proliferator-activated receptor gamma (Mus musculus) (UniProt P37238); experiment: Agonist activity at human PPARgamma in mouse 3T3-L1 cells assessed as induction of adipogenic differentiation at 25 uM measured after 11 days by Oil Red O staining analysis; type: cell-based; conditions: filed as agonist, time 11.0 day
T7 sequence (whole entry): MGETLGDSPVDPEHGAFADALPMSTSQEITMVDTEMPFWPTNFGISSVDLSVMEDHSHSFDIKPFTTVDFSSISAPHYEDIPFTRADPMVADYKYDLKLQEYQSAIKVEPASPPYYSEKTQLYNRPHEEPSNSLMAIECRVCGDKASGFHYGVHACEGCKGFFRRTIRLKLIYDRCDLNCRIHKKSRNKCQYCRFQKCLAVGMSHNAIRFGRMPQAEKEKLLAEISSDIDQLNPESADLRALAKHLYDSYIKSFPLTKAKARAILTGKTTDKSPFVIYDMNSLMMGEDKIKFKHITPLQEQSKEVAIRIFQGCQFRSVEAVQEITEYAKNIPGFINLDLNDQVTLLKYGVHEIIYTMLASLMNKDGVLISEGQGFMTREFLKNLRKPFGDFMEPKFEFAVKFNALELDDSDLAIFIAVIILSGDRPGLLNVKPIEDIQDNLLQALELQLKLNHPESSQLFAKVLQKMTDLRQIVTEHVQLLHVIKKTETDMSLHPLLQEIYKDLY
Method in brief: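 3T3-L1 cells differentiated for 11 days (IBMX/dexamethasone/insulin induction, then insulin, then maintenance medium) with 25 μM compound or 10 μM rosiglitazone from day 0. Cells formalin-fixed and stained with 0.6% Oil Red O. Lipid quantified spectrophotometrically after dye extraction.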

[14] = Metabolic stability in C57BL/6 mouse liver microsomes assessed as parent compound remaining incubated for 120 mins; type: ADME, Microsome; conditions: read-out: Stability
[15] = molecular target: T3, Peroxisome proliferator-activated receptor alpha (Homo sapiens); experiment: Stabilization of human PPARalpha LBD assessed as change in melting temperature at 25 uM by thermal shift assay
Method in brief: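 Purified hPPAR LBD at 1 mg/mL (∼25 μM) with ligand (α-LBD at 25 μM; γ- and δ-LBD at 50 μM). Static light scattering at 473 nm from 25 to 70 °C in 0.5 °C steps, 1 °C/min. Tm from four-parameter fit; ΔTm relative to DMSO; mean ± SEM, N = 3.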

[16] = Metabolic stability in C57BL/6 mouse liver microsomes assessed as half life; type: ADME, Microsome; conditions: time 2 min
[17] = molecular target: T5, Peroxisome proliferator-activated receptor delta (Homo sapiens); experiment: Stabilization of human PPARdelta LBD assessed as change in melting temperature at 50 uM by thermal shift assay
[18] = molecular target: T7, Peroxisome proliferator-activated receptor gamma (Mus musculus); experiment: Agonist activity at human PPARgamma in mouse 3T3-L1 cells assessed as induction of Glut4 mRNA expression at 25 uM incubated for 11 days by quantitative real-time PCR analysis; conditions: filed as agonist, time 11.0 day
[19] = molecular target: T7, Peroxisome proliferator-activated receptor gamma (Mus musculus); experiment: Agonist activity at human PPARgamma in mouse 3T3-L1 cells assessed as induction of Adipoq-mRNA expression at 25 uM incubated for 11 days by quantitative real-time PCR analysis; conditions: filed as agonist, time 11.0 day

SMILES | Activity [2] | Emax [6] [%] | Activity [3] | EC50 [4] [µM] | Activity [5] | EC50 ([7]; HEK293, filed as agonist) [µM] | EC50 [8] [µM] | Activity [11] | also measured
CCCCCCCCCCCCCCCc1cccc(O)c1C(=O)O [ANACARDIC ACID] | Active | 30 | Active | 3.5 | Active | 68 | 17 | – | Emax ([1]; filed as agonist): > 90%
CCCCCC/C=C\CCCCCCCc1cccc(OC(C)(C)C(=O)OCC)c1 | – | 30 | Active | 67 | Active | – | > 50 | Active | Activity [10]: Active; EC50 ([7]; HEK293): > 100 µM
CCCCCCCCCCCCCCCc1cccc(OCC(=O)OCC)c1 | – | 30 | Active | – | Active | – | 29 | – | Emax [1]: 30%; ΔTm [12]: -3 °C; Activity [13]: Active; remaining at 2 h [14]: 28%; ΔTm [15]: -4.5 °C; half-life [16]: 1.1 h; EC50 ([7]; HEK293): > 100 µM; ΔTm [17]: 1.2 °C
CCCCCC/C=C\CCCCCCCc1cccc(OCC(=O)OCC)c1 | Active | 30 | Active | 4.4 | Active | 7.1 | > 50 | Active | Activity [18]: Active; Activity [10]: Active; Activity [19]: Active
CCCCCC/C=C\CCCCCCCc1cccc(OCC(=O)O)c1 | – | – | Active | 21 | Active | 70 | > 50 | Active | Emax ([6]; filed as agonist): > 90%
CCCCCCCC/C=C\CCCCCCCC(=O)O [OLEIC ACID] | – | – | Active | 36 | – | 47 | – | – | Emax ([6]; filed as agonist): > 90%

More lines, main results first:

Activity [2] | Emax [6] [%] | SMILES | Activity [3] | EC50 [4] [µM] | Activity [5] | EC50 ([7]; HEK293, filed as agonist) [µM] | EC50 [8] [µM] | Activity [11] | also measured
Active | – | CC(C)(Sc1ccc(CCN(CCCCC2CCCCC2)C(=O)NC2CCCCC2)cc1)C(=O)O | – | – | – | – | – | Active | Activity [9]: Active; Activity [10]: Active
– | 30 | CCCCCCCCCCCCCC(=O)O [MYRISTIC ACID] | Active | 13 | – | – | – | – | –
– | 30 | CCCCCCCCCCCCCCCCCC(=O)O [STEARIC ACID] | Active | 40 | – | – | – | – | –
– | 30 | CCCCCCCCCC(=O)O [DECANOIC ACID] | Active | 31 | – | – | – | – | –
– | 30 | CCCCCCCCCCCCCCCc1ccc(C(=O)O)c(OC)c1 | Active | 17 | Active | – | 8.1 | – | Emax [1]: 30%
Active | 30 | CCCCCCCCCCCCCCCc1ccc(C(=O)O)c(O)c1 | Active | 8.9 | – | – | – | – | Activity [9]: Active
Active | 30 | CCCCCCCCCCCCCCCc1cccc(OC)c1C(=O)O | Active | – | – | – | – | – | Activity [9]: Active
